# Screening results deposited in PubChem BioAssay by Broad Institute.
# FN deposition inh: fibronectin deposition inhibition | AH1F fibroblasts, Alexa488-fibronectin deposition fluorescence, overnight | inhibition, % at 12.6 µM | hit rate 0.086% among 350,000;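 active = mean inhibition across replicates of 30% or more, regardless of how many single replicates reach that level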;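 note: positive control wells lacked labelled fibronectin entirely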
#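 Assay system: AH1F fibroblast monolayer, labelled fibronectin deposition. Amount: 10000 cells per well. Also added: labelled fibronectin 24 nM. Compound: single-point pinned compound. Incubation: cell attachment 1 h, compound and FN exposure overnight. Detection: fluorescence after three HBSS washes, excitation 485 nm, emission 525 nm. Read-out: inhibition of fibronectin deposition signal.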
# RAD52 anneal inh: RAD52 (human) annealing inhibition | recombinant RAD52 DNA annealing, FRET fluorescence | inhibition, % at 18.7 µM | hit rate 0.46% among 360,000;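 active = every replicate showing at least 50% inhibition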
# RAD54 branch: inhibitors of human RAD54 branch migration; inhibition, % at 10.4 µM; Q92698; RAD54 Holliday junction branch migration, FAM/BHQ fluorescence; hit rate 0.14% among 360,000;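 active = mean normalized replicate activity at least 40 and at least half of replicates scoring 40 or more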;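 note: 0% = median of neutral control wells and 100% = median of positive control wells; inhibitors cause a drop in the FAM fluorescence signal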
# Target sequence (Q92698 whole entry, looked up): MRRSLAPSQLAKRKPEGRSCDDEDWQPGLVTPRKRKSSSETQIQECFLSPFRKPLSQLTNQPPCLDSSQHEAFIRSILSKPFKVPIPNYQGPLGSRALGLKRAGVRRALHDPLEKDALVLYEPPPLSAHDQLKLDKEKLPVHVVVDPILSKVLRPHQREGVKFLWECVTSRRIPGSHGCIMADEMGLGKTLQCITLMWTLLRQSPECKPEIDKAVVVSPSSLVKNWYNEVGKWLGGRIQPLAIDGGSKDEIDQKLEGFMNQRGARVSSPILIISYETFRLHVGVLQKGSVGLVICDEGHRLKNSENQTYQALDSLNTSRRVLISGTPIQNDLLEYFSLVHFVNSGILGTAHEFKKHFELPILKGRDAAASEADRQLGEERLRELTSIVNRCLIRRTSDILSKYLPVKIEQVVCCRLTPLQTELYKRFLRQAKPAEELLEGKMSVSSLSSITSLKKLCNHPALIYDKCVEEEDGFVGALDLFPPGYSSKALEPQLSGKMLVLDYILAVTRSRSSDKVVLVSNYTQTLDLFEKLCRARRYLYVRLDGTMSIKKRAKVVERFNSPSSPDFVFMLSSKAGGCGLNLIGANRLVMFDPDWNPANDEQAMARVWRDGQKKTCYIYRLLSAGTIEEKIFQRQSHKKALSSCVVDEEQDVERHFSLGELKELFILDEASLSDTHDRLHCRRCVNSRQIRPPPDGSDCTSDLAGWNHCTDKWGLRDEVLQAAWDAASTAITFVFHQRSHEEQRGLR
# PAX8 inh HTS: PAX8 transcriptional activity inhibition | AID 652154 | RMG-I TPO-luciferase reporter, SteadyGlo, 24 h | hit rate 1.2% among 360,000 | inhibition, % at 12.6 µM;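 active = mean replicate inhibition at least 60% with every replicate also reaching 60%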;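 note: luciferase light reporting Pax8 driven TPO promoter activity; plate controls were median of neutral control wells for no effect and mitoxantrone controls for full effect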
# * hit, by the source's call; . = no result shown; ! = not confirmed by another sample. Compounds with a hit are over-represented: about 1.3% of the library has one in this group of screens.
SMILES,FN deposition inh,RAD52 anneal inh,RAD54 branch,PAX8 inh HTS
COCCCNC(=O)c1cccc(NC(=O)c2ccccc2)c1,-2.4,.,.,1.5
CN(C)CC#Cc1ccc([C@H]2[C@@H](CO)N3CCCCN(C(=O)Nc4ccccc4F)C[C@H]23)cc1,.,70.1*,-3.9,-10.1
COCC(=O)N1[C@H](CO)[C@H](c2ccc(C#CC(C)C)cc2)[C@@H]1CNC(C)=O,5.4,-27.6,.,.
C[C@H]1CN([C@@H](C)CO)C(=O)Cc2cc(NC(=O)CCCN(C)C)ccc2O[C@@H]1CN(C)Cc1ccc(Oc2ccccc2)cc1,.,52.3*,20.2,6.5
Cc1ccc(N=CC2=C(O)CC(c3ccc(Cl)cc3)CC2=O)cc1 (centres undefined),-16.4,-20.6,2.6,146.2*
C[C@@H]1CN([C@@H](C)CO)S(=O)(=O)c2ccc(C#Cc3ccccc3)cc2O[C@H]1CN(C)C(=O)CN(C)C,14.7,34.3,4.2,.
Cc1ccc(NC(=O)Nc2nnc([C@@H]3C[C@H](O)[C@@H](CO)O3)s2)cc1,-9.7,-2.9,-6.8,-23.5
Cc1ccc(CS(=O)Cc2ccc(C(=O)NC3CCCCCC3)o2)cc1 (centres undefined),-16.7,-17.8,-7.8,3.4
COc1ccccc1S(=O)(=O)N1C[C@@H]2N[C@H](C1)C2c1ccc(-c2ccccc2C)cc1 (some centres undefined),7.3,.,.,10.6
O=C(Nc1ccc2c(c1)OCO2)Nc1ccc2c(c1)OCO2,6.5,-3.1,-4.5,-192.5
CC(C)NC(=O)N(C)C[C@H]1Oc2ncc(C#Cc3ccc(F)cc3)cc2C(=O)N([C@H](C)CO)C[C@H]1C,-8.0,0.6,-4.8,.
C[C@H]1CN([C@@H](C)CO)C(=O)Cc2cc(N(C)C)ccc2O[C@@H]1CN(C)Cc1ccc(C(=O)Nc2ccccc2N)cc1,2.9,1.7,-20.5,64.8*
C[C@@H]1CN([C@H](C)CO)C(=O)c2cc(NC(=O)c3ccncc3)ccc2O[C@@H](C)CCCCO[C@H]1CN(C)Cc1ccc(C(F)(F)F)cc1,11.4,-26.0,-0.2,82.5*
Cc1ccc(S(=O)(=O)N2C[C@H](O)COC[C@@H]3O[C@H](CC(=O)NCC4CCCCC4)CC[C@H]32)cc1,-3.7,54.3*,3.1,4.1
Fc1ccc(-[n+]2nc(Nc3ccccc3)sc2-c2c3ccccc3cc3ccccc23)cc1,6.3,-24.0,-3.0,86.4*
C[C@H](CO)N1C[C@H](C)[C@H](CN(C)Cc2ccc(Oc3ccccc3)cc2)Oc2ccc(NC(=O)CCCN(C)C)cc2CC1=O,.,58.2*,9.2,8.9
C[C@H](CO)N1C[C@H](C)[C@@H](CN(C)CC2CC2)Oc2c(NC(=O)Nc3cccc4ccccc34)cccc2C1=O,.,-8.3,-2.1,16.4
C[C@H]1CN([C@@H](C)CO)C(=O)Cc2cc(NC(=O)Nc3ccc(F)cc3)ccc2O[C@@H]1CN(C)S(C)(=O)=O,0.6,1.2,-3.6,-18.3
C[C@@H]1CCCCO[C@H](CN(C)Cc2ccc(Cl)c(Cl)c2)[C@@H](C)CN([C@@H](C)CO)C(=O)c2cc(NC(=O)Nc3ccc(F)cc3)ccc2O1,.,-17.2,-1.9,88.7*
O=C(Nc1cccc(S(=O)(=O)NCc2ccco2)c1)c1cc(-c2ccccc2)nc2ccccc12,.,0.4,.,76.0*
COc1ccc([Si](C)(C)[C@@H]2[C@@H](CCn3cc(CCO)nn3)O[C@]3(C(=O)N(Cc4cccc(N5CCOC5=O)c4)c4ccccc43)[C@H]2C)cc1,.,11.3,3.1,100.2*
C[C@H]1CN([C@@H](C)CO)S(=O)(=O)c2ccc(/C=C/c3ccccc3)cc2O[C@H]1CN(C)C(=O)Nc1cc(F)ccc1F,7.1,15.7,1.4,63.9*
Cc1ccccc1-c1ccc(C2[C@@H]3CN(C(=O)C4CC4)C[C@H]2N3)cc1 (some centres undefined),17.4,83.7*!,.,-1.2
Cc1cc(N/N=C/c2ccc(O)c(C)c2O)nc(-c2ccccc2O)n1,21.5,.,-14.3,97.2*
CCc1cc(C(=O)N/N=C/c2ccc(O)cc2O)c2ccccc2n1,.,-14.9,2.5,66.5*
CCCC(=O)N(C1CC(C)C(C#N)(C#N)C1(C#N)C#N)N(C)C (centres undefined),16.1,-9.1,.,67.6*
O=C(O)C1C=CC(C(=O)O)c2ccccc21 (centres undefined),-8.6,-3.5,.,93.2*
Nc1nc(=S)c2[nH]cnc2[nH]1,-9.8,-8.1,-9.9,93.6*
